Data taken from ChEMBL document CHEMBL1770120 (Eur J Med Chem, 2011).

Key:
[1] = Cytotoxicity against human KB-0528 cells after 72 hrs by SRB assay; format: functional, cell-based; conditions: KB-0528, 72 h
Summary of the method: (§1)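 Cells grown in RPMI 1640 with 10% FBS at 37 °C under 5% CO2 and seeded at 0.4–1.0 × 10^4 cells/well. Compounds added after 24 h from DMSO stock, at least five concentrations, final DMSO ≤0.1%. Exposure 72 h. Growth read by SRB staining at OD 520 nm. Three experiments, each in quadruplicate. IC50 taken from survival (%) versus concentration curves.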

[2] = Cytotoxicity against multidrug-resistant human HL60OR-0604-2 cells after 72 hrs by SRB assay; format: functional, cell-based; summary of the method: as §1
[3] = Intrinsic clearance in human liver microsomes; format: ADME, Microsome
Summary of the method: (§2)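 Test compound at 5 µmol/L with pooled human liver microsomes (0.5 mg/mL) and 1 mM NADPH in 0.1 M potassium phosphate buffer, pH 7.4, at 37 °C. Reactions stopped with acetonitrile at 0, 5, 10, 15, 30 and 60 min. Samples extracted with n-hexane:dichloromethane:isopropanol and spun to remove protein. Remaining parent measured by HPLC-MS (ESI positive).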

[4] = AUC (0 to t) in Sprague-Dawley rat at 5 mg/kg, iv by LC-MS/MS analysis; format: ADME, organism-based; design: dose 5 mg/kg, route intravenous; conditions: plasma
Summary of the method: (§3)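 Male Sprague-Dawley rats (200–220 g), five per group, fasted from the evening before dosing until 2 h post-dose. Single i.v. dose of 5 mg/kg in cremophor:ethanol (1:1) diluted with sterile 0.154 M NaCl, given at 10 ml/kg. Plasma sampled 5–1440 min. Plasma kept at -20 °C and assayed by LC-MS-MS after liquid–liquid extraction. Parameters from mean plasma concentrations by non-compartmental analysis.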

[5] = Cytotoxicity against multidrug-resistant human KBR-0530 cells after 72 hrs by SRB assay; format: functional, cell-based; conditions: KBR-0530, 72 h; summary of the method: as §1
[6] = Cytotoxicity against human HL60-0607-2 cells after 72 hrs by SRB assay; format: functional, cell-based; summary of the method: as §1
[7] = Mean residence time in Sprague-Dawley rat at 5 mg/kg, iv by LC-MS/MS analysis; format: ADME, organism-based; design: dose 5 mg/kg, route intravenous; conditions: in vivo; summary of the method: as §3
[8] = Half life in Sprague-Dawley rat plasma at 5 mg/kg, iv by LC-MS/MS analysis; format: ADME, organism-based; design: dose 5 mg/kg, route intravenous; summary of the method: as §3
[9] = tested on: Liver microsomes; test: (§4) Half life in human liver microsomes; format: ADME, Microsome; conditions: microsomes; summary of the method: as §2
[10] = Cytotoxicity against multidrug-resistant human KBR-0602 cells after 72 hrs by SRB assay; format: functional, cell-based; conditions: KBR-0602, 72 h; summary of the method: as §1
[11] = tested on: Liver microsomes; test: (§5) Metabolic stability in human liver microsomes assessed as unchanged remaining compound after 60 mins; format: ADME, Microsome; conditions: microsomes, 1 h; summary of the method: as §2
[12] = Apparent volume of distribution in Sprague-Dawley rat at 5 mg/kg, iv by LC-MS/MS analysis; format: ADME, organism-based; design: dose 5 mg/kg, route intravenous; conditions: in vivo, read-out: Vz; summary of the method: as §3
[13] = Total plasma clearance in Sprague-Dawley rat at 5 mg/kg, iv by LC-MS/MS analysis; format: ADME, organism-based; design: dose 5 mg/kg, route intravenous; summary of the method: as §3
[14] = AUC (0 to infinity) in Sprague-Dawley rat at 5 mg/kg, iv by LC-MS/MS analysis; format: ADME, organism-based; design: time infinity, dose 5 mg/kg, route intravenous; conditions: plasma; summary of the method: as §3
[15] = Ratio of compound IC50 to docetaxel IC50 for human HL60-0607-2 cells; format: functional
[16] = as §4; format: ADME, Microsome; conditions: liver microsomes; summary of the method: as §2
[17] = as §5; format: ADME, Microsome; conditions: liver microsomes, read-out: Stability; summary of the method: as §2
[18] = Ratio of compound IC50 to docetaxel IC50 for human HL60OR-0604-2 cells; format: functional

Structure (SMILES) | IC50 [1] | IC50 [2] | CLint scaled [3] | AUC(0-t) [4] | IC50 [5] | IC50 [6] | MRT [7] | half-life [8] | t1/2 [9] | IC50 [10] | Stability [11] | Vd [12] | clearance [13] | AUC(0-inf) [14] | Ratio IC50 [15] | half-life [16] | remaining at 1 h [17] | Ratio IC50 [18]
CC(=O)O[C@@]12CO[C@@H]1C[C@H](O)[C@@]1(C)C(=O)[C@H](O)C3=C(C)[C@@H](OC(=O)[C@H](O)[C@@H](NC(=O)OC(C)(C)CF)c4ccc(F)cc4)C[C@@](O)([C@@H](OC(=O)c4ccccc4)[C@H]21)C3(C)C | 0.915 nM | 0.51 nM | 8.62 mL/min/kg | 1640 ng·h/mL | 0.232 nM | 0.14 nM | 2.13 h | 5.06 h | 2.407 h | 0.195 nM | 53.8% | 22 L/kg | 50.3 mL/min/kg | 1660 ng·h/mL | – | – | – | –
CC(=O)O[C@@]12CO[C@@H]1C[C@H](O)[C@@]1(C)C(=O)[C@H](O)C3=C(C)[C@@H](OC(=O)[C@H](O)[C@@H](NC(=O)OC(C)(C)C(F)F)c4ccc(F)cc4)C[C@@](O)([C@@H](OC(=O)c4ccccc4)[C@H]21)C3(C)C | 0.397 nM | 2.08 nM | 3.41 mL/min/kg | 3150 ng·h/mL | 0.321 nM | 0.0168 nM | 4.28 h | 13.4 h | 6.08 h | 0.885 nM | 72.4% | 27.4 L/kg | 25.2 mL/min/kg | 3360 ng·h/mL | – | – | – | –
CC(=O)O[C@@]12CO[C@@H]1C[C@H](O)[C@@]1(C)C(=O)[C@H](O)C3=C(C)[C@@H](OC(=O)[C@H](O)[C@@H](NC(=O)OC(C)(C)C(F)(F)F)c4ccc(F)cc4)C[C@@](O)([C@@H](OC(=O)c4ccccc4)[C@H]21)C3(C)C | 0.0259 nM | 0.0155 nM | 0.36 mL/min/kg | 3870 ng·h/mL | 0.332 nM | 0.000358 nM | 2.78 h | 8.5 h | – | 0.432 nM | – | 15.8 L/kg | 21.3 mL/min/kg | 3980 ng·h/mL | 20 | 57.8 h | 88.5% | 10
CC(=O)O[C@@]12CO[C@@H]1C[C@H](O)[C@@]1(C)C(=O)[C@H](O)C3=C(C)[C@@H](OC(=O)[C@H](O)[C@@H](NC(=O)OC(C)(C)CF)c4ccccc4)C[C@@](O)([C@@H](OC(=O)c4ccccc4)[C@H]21)C3(C)C | 0.506 nM | 0.958 nM | – | 914 ng·h/mL | 0.0322 nM | 0.156 nM | 5.62 h | 12.2 h | – | 0.792 nM | – | 89.7 L/kg | 84.8 mL/min/kg | 994 ng·h/mL | – | – | – | –
CC(=O)O[C@@]12CO[C@@H]1C[C@H](O)[C@@]1(C)C(=O)[C@H](O)C3=C(C)[C@@H](OC(=O)[C@H](O)[C@@H](NC(=O)OC(C)(C)C(F)(F)F)c4ccccc4)C[C@@](O)([C@@H](OC(=O)c4cccc(F)c4)[C@H]21)C3(C)C | 0.21 nM | 0.191 nM | – | 3870 ng·h/mL | 0.108 nM | 0.0547 nM | 2.13 h | 7.62 h | – | 0.149 nM | – | 13.7 L/kg | 21.3 mL/min/kg | 3940 ng·h/mL | – | – | – | –
CC(=O)O[C@@]12CO[C@@H]1C[C@H](O)[C@@]1(C)C(=O)[C@H](O)C3=C(C)[C@@H](OC(=O)[C@H](O)[C@@H](NC(=O)OC(C)(C)CF)c4ccccc4)C[C@@](O)([C@@H](OC(=O)c4cccc(F)c4)[C@H]21)C3(C)C | 0.248 nM | 2.97 nM | – | 2190 ng·h/mL | 0.0669 nM | 0.00111 nM | 2.3 h | 6.8 h | – | 0.205 nM | – | 22.7 L/kg | 37.7 mL/min/kg | 2240 ng·h/mL | – | – | – | –
CC(=O)O[C@@]12CO[C@@H]1C[C@H](O)[C@@]1(C)C(=O)[C@H](O)C3=C(C)[C@@H](OC(=O)[C@H](O)[C@@H](NC(=O)OC(C)(C)C(F)(F)F)c4ccccc4)C[C@@](O)([C@@H](OC(=O)c4ccccc4)[C@H]21)C3(C)C | 0.0834 nM | 0.41 nM | – | 3860 ng·h/mL | 0.694 nM | 0.263 nM | 2.32 h | 9.91 h | – | 0.626 nM | – | 18.1 L/kg | 21 mL/min/kg | 3960 ng·h/mL | – | – | – | –
CC(=O)O[C@@]12CO[C@@H]1C[C@H](O)[C@@]1(C)C(=O)[C@H](O)C3=C(C)[C@@H](OC(=O)[C@H](O)[C@@H](NC(=O)OC(C)(C)C(F)F)c4ccccc4)C[C@@](O)([C@@H](OC(=O)c4ccccc4)[C@H]21)C3(C)C | 0.282 nM | 0.554 nM | – | 2860 ng·h/mL | 0.332 nM | 0.176 nM | 2.76 h | 7.69 h | – | 0.369 nM | – | 20.2 L/kg | 29.8 mL/min/kg | 2930 ng·h/mL | – | – | – | –
CC(=O)O[C@@]12CO[C@@H]1C[C@H](O)[C@@]1(C)C(=O)[C@H](O)C3=C(C)[C@@H](OC(=O)[C@H](O)[C@@H](NC(=O)OC(C)(C)C(F)F)c4ccccc4)C[C@@](O)([C@@H](OC(=O)c4cccc(F)c4)[C@H]21)C3(C)C | – | 0.584 nM | – | 1930 ng·h/mL | 0.161 nM | 0.183 nM | 2.4 h | 10.2 h | – | 0.182 nM | – | 36.2 L/kg | 42.5 mL/min/kg | 1990 ng·h/mL | – | – | – | –
CC(=O)O[C@@]12CO[C@@H]1C[C@H](O)[C@@]1(C)C(=O)[C@H](O)C3=C(C)[C@@H](OC(=O)[C@H](O)[C@@H](NC(=O)OC(C)(C)C)c4ccccc4)C[C@@](O)([C@@H](OC(=O)c4ccccc4)[C@H]21)C3(C)C.O.O.O [DOCETAXEL] | 0.454 nM | 0.114 nM | – | 646 ng·h/mL | 0.132 nM | 0.0115 nM | 3.34 h | 7.37 h | – | 0.234 nM | – | 78.8 L/kg | 125 mL/min/kg | 667 ng·h/mL | – | – | – | –
